# TAAR1 agonist: agonists of human TAAR1; AID 624467; hit rate 0.99% among 360,000; Q96RJ0; activation, % at 3 µM; CHO RD-HGA16 TAAR1, Fluo-8 calcium fluorescence; vehicle wells 0%, saturating PEA agonist 100%;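 active = activation above the mean activation of all test compounds in the run plus 3 SD, cut at about 38% in these data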
# Target sequence (Q96RJ0 whole entry, looked up): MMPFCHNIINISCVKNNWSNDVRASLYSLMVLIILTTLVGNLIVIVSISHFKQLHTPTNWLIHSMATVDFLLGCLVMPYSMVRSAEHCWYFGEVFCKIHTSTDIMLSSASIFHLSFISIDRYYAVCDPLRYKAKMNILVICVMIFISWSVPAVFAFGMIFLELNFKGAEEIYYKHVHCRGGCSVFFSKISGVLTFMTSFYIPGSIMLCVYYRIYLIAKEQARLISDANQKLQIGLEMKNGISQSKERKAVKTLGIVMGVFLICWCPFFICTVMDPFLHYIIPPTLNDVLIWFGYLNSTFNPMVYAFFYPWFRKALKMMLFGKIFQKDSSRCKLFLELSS
#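 System: CHO-derived RD-HGA16 cells with stable Gα16 and human TAAR1. Times: 17-24 h plating, Fluo-8 75 min 37 °C, 30 min RT. Measured by: calcium-sensitive Fluo-8 signal, excitation 470-495, emission 515-575 nm. Read-out basis: % activation relative to PEA EC100 response. Control set: DMSO and PEA EC100. Repeats: no replicates (n 1).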
# CHO parental Ca: counter-screen: ATP calcium response change in parental CHO cells; parental CHO-K1, ATP-induced calcium, Fluo-8 fluorescence; inhibition, % at 5.6 µM; hit rate 0.63% among 330,000;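 active = inhibition above that plate's mean sample inhibition plus 3 SD, cut at about 26% in these data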;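 note: 0% = ATP-challenged DMSO wells and 100% = DMSO wells without ATP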
#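 Material: Parental CHO cells | Reagent: ATP | Compound dosing: Single nominal dose of 5.6 µM per compound | Detection: Intracellular calcium via Fluo-8 no-wash fluorescent dye | Read-out: % inhibition of ATP-induced calcium mobilization | Benchmarks: Low control ATP plus DMSO, high control DMSO only | Replicates: Singlicate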
# TAAR1 antag: human TAAR1 antagonism. Q96RJ0. CHO RD-HGA16 TAAR1, Fluo-8 calcium fluorescence, antagonist. inhibition, % at 3 µM. hit rate 1.5% among 360,000;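 active = inhibition above a per-plate cutoff, the mean inhibition of test compounds on that plate plus 3 SD, cut at about 49% in these data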;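 note: 0% = DMSO plus EC80 beta-PEA response and 100% = DMSO alone without agonist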
#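 System: CHO RD-HGA16 cells bearing hTAAR1. Reagent: EC80 β-phenethylamine stimulus. Schedule: seeding 17-24 h prior, 75-min 37 °C, 30-min RT dye loading. Signal: Fluo-8 intracellular calcium dye fluorescence, real-time kinetic reads. Read-out: % inhibition from peak post-agonist over basal fluorescence ratio. Benchmarks: vehicle wells and EC80 agonist wells. Replicates: n of 1.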
# GPR7 antagonist: blocks human GPR7 receptor signaling. hit rate 1.1% among 290,000. GPR7-expressing cells, fluorescence antagonist assay. P48145. inhibition, % at 4.4 µM; in the data active = inhibition above about 16%, passing the limit was not always enough;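 note: cells stimulated with the agonist NPW; 0% = agonist with vehicle and 100% = vehicle without agonist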
# Target sequence (P48145 whole entry, looked up): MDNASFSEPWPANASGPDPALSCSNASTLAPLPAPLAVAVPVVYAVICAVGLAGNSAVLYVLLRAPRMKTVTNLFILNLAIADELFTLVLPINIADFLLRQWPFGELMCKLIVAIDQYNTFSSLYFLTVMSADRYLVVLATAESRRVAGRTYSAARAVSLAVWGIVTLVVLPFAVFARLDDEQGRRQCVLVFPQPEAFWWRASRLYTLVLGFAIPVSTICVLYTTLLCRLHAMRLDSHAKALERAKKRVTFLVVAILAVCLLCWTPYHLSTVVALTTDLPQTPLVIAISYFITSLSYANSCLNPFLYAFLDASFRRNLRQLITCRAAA
# OX1R antag-1: antagonists of human orexin 1 receptor; O43613; CHO/OX1R cells, Fluo-8 calcium fluorescence, orexin A; hit rate 0.43% among 330,000; inhibition, % at 5 µM; AID 434989;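 active = inhibition above its plate's threshold, mean inhibition of all tested compounds on the plate plus 3 SD, cut at about 37% in these data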;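 note: 0% = orexin A challenge wells and 100% = SB-334867-A antagonist wells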
# OX1R antag-2: OX1R (human) antagonism | O43613 | OX1R-expressing cells, FRET antagonist read-out | inhibition, % at 6.6 µM | hit rate 1.8% among 330,000 | AID 485270; in the data active = inhibition mostly above about 38%, no sharp cut-off; inactive = mostly below about 40%;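 note: 0% = agonist challenge alone and 100% = reference antagonist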
# nonsel antag count: nonselective antagonism, TAAR1 counter-screen; shares compounds with TAAR1 antag; counterscreen cell line, calcium fluorescence, antagonist mode; inhibition, % at 3 µM; hit rate 77% among 2,400; in the data active = inhibition above about 22%;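 note: CHO-Ga16 host cells stimulated with ATP at an EC80 level; 0% = agonist EC80 plus vehicle and 100% = vehicle without agonist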
# TAAR1 ant conf: human TAAR1 antagonism, confirmed. shares compounds with TAAR1 antag. TAAR1-expressing cells, fluorescence antagonist read-out. inhibition, % at 3 µM. hit rate 40% among 2,400. AID 651785; in the data active = inhibition above about 49%;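 note: CHO-Ga16 host cells challenged with agonist PEA near its EC80; 0% = agonist at EC80 plus vehicle and 100% = vehicle with no agonist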
# Ga16 ag counter: counter-screen for TAAR1 antagonists: nonselective Ga16 agonists. Ga16-expressing cells, calcium fluorescence, agonist counterscreen. activation, % at 3 µM. hit rate 18% among 2,400. shares compounds with TAAR1 antag. AID 651953; in the data active = activation above about 12%;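 note: 0% = vehicle wells and 100% = saturating stimulus response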
# TAAR1 ag count: activates human TAAR1 in antagonist counter-screen. shares compounds with TAAR1 antag. hTAAR1 cell line, fluorescence activation, agonist mode. activation, % at 3 µM. hit rate 2% among 2,400. AID 651955; in the data active = activation above about 37%;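 note: CHO cells stably expressing TAAR1 with calcium dye readout; 0% = DMSO vehicle and 100% = full agonist response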
# * hit, by the source's call; / = no result shown. This is a sample that favours compounds with a hit; in the whole collection about 4.6% have one here.
SMILES,TAAR1 agonist,CHO parental Ca,TAAR1 antag,GPR7 antagonist,OX1R antag-1,OX1R antag-2,nonsel antag count,TAAR1 ant conf,Ga16 ag counter,TAAR1 ag count
Cc1nc(N2CCN(c3ccccn3)CC2)c2c(C)c(C(=O)Nc3ccc(Cl)cc3)sc2n1,4,-2,-22,-5,-13,6,/,/,/,/
COc1cccc(C(=O)Nc2c(C(N)=O)oc3ccccc23)c1,12,-15,56*,-8,6,77*,24*,41,7,9
COc1ccc(NC(=O)Nc2ccc3c(c2)C(=O)N([C@H](C)CO)C[C@H](C)[C@H](CN(C)C)OCCCC[C@@H](C)O3)cc1,4,/,-2,/,/,/,/,/,/,/
CCN1CCN(Cc2ccc(NC(=O)c3cc(NC(=O)c4ccno4)cc(OC)c3)cc2C(F)(F)F)CC1,7,-6,14,/,-17,15,/,/,/,/
O=C(Nc1cccc(-c2nnc(-c3ccco3)o2)c1)C(c1ccccc1)c1ccccc1,18,-1,64*,-11,-4,41,29*,39,2,0
CC(=O)N1N=C(c2cccc(O)c2)CC1c1cccs1 (centres undefined),16,/,71*,-4,/,/,18,44,7,12
COc1cc(OC)c(N(C)S(=O)(=O)c2cccc(C(=O)Nc3nccs3)c2)cc1Cl,10,-13,63*,/,7,22,28*,45,8,3
O=C(Nc1ccc(F)cc1)C(c1cccc(F)c1)N1CCN(c2ccncc2)CC1 (centres undefined),3,/,-10,/,/,/,/,/,/,/
N#Cc1c(N)[nH]c2ccc(Sc3ccccc3)cc12,25,/,54*,/,/,/,28*,41,12*,24
O=C1[C@@H]2CSCCS(=O)(=O)N2C(=O)N1C1CCCCC1,2,/,5,/,/,/,/,/,/,/
O=C(Nc1ccccc1N1CCOCC1)c1cc(-c2ccco2)nc2ccccc12,18,-44,62*,-18,-22,33,29*,49*,8,9
CCCC(C(=O)NC1CCCC1)N(Cc1ccc2c(c1)OCO2)C(=O)c1snc(C(N)=O)c1N (centres undefined),17,-29,63*,12,-7,11,28*,49*,9,11
COc1ccccc1NS(=O)(=O)c1cc(NC(=O)C(C)(C)C)ccc1N1CCOCC1,20,-19,72*,/,-23,14,29*,58*,10,10
CCOC(=O)Cn1c(=NC(=O)c2cc(-c3cccs3)nc3ccccc23)sc2cc(S(N)(=O)=O)ccc21,11,-5,24,3,14,26,/,/,/,/
C[C@H]1CN([C@@H](C)CO)C(=O)CCCn2cc(nn2)CO[C@@H]1CN(C)S(=O)(=O)c1ccc(Oc2ccccc2)nc1,4,/,-25,/,/,/,/,/,/,/
CCCCNCCCOc1ccc(C)cc1Br,29,-12,0,0,-17,8,/,/,/,/
C[C@@H]1CC=C[C@@H]2[C@H]1C(=O)N(Cc1ccccc1)[C@H]2c1ccccc1Br,4,-29,70*,/,-5,19,21,39,6,11
CC(=O)Nc1ccc(S(=O)(=O)N(C)CC(=O)Nc2cccc(S(=O)(=O)N3CCCC3)c2)cc1,1,-8,-12,/,1,8,/,/,/,/
CCCCc1c(-c2ccccc2OC)ncn1Cc1ccc(Cl)cc1Cl,4,/,-14,/,/,/,/,/,/,/
COc1ccc(-c2csc3nc(-c4cccnc4)nc(N4CCC(C(N)=O)CC4)c23)cc1OC,20,-20,53*,-8,-9,11,18,33,9,8
O=C(C1=C[C@@H](c2csc3ccccc23)C[C@@H](OCc2ccc(CO)cc2)O1)N1CCOCC1,32,-1,57*,-6,-2,22,26*,35,6,6
COC(=O)C1=CN(c2ccc3c(c2)OCO3)C(N)=C(C#N)C1c1ccccc1 (centres undefined),2,/,-9,/,/,/,/,/,/,/
Cc1ccc(C)c(OCC(=O)Nc2ccccc2C(=O)NC2CC2)c1,2,/,-4,3,/,/,/,/,/,/
Cc1ccc(=O)n(C(C(=O)NCc2ccco2)C(=O)c2ccc(F)cc2)c1 (centres undefined),14,-4,0,4,-16,-1,/,/,/,/
CSc1cccc(NC(=O)CCn2c(=O)c3cccn3c3cccnc32)c1,23,-13,57*,-4,-15,32,25*,48,9,17
SMILES,TAAR1 agonist,CHO parental Ca,TAAR1 antag,GPR7 antagonist,OX1R antag-1,OX1R antag-2,nonsel antag count,TAAR1 ant conf,Ga16 ag counter,TAAR1 ag count
Cc1cc(C)cc(OCC(=O)Nc2cccc(-c3nc4ncccc4o3)c2)c1,7,-1,70*,-14,-22,19,31*,58*,10,13
CC(=O)C1=C(C)N(Cc2ccc(Cl)cc2)C(=S)NC1c1ccc(Cl)cc1 (centres undefined),2,/,16,/,/,/,/,/,/,/
CN(CC(=O)Nc1cccc(F)c1)C(=O)c1cc(-c2ccccc2)nc2ccccc12,5,-5,72*,/,-8,15,31*,49*,9,5
CCCCN(Cc1cc2ccccc2[nH]c1=O)S(=O)(=O)c1ccc(C)cc1,0,-15,63*,-13,-31,4,14,38,6,12
CCc1ccc(-c2nc(CN3CCC(C(=O)N4CCN(c5ccccn5)CC4)CC3)c(C)o2)cc1,13,-16,-16,-5,-28,2,/,/,/,/
O=C1c2ccccc2C(=O)N1CCC#Cc1ccc2cc(CCCO)oc(=O)c2c1,19,3,69*,/,44,8,61*,75*,24*,36
CCNC(=O)C1(C)CCCN1C(=O)c1cc(OC)c(OC)c(OC)c1 (centres undefined),1,/,3,/,/,/,/,/,/,/
Cc1ccccc1OCCn1c(=O)oc2ccccc21,17,3,26,10,-3,25,/,/,/,/
CSCCC(NC(=O)COc1ccccc1)C(=O)N(C)CC(=O)Nc1ccc(Cl)cc1 (centres undefined),6,-18,-5,/,-28,0,/,/,/,/
CNC[C@@H]1OCc2ccccc2-c2c(n(C)c3ccccc23)C(=O)N([C@@H](C)CO)C[C@@H]1C,7,/,-24,/,/,/,/,/,/,/

# Screens from PubChem BioAssay.
